Assay results from ChEMBL document CHEMBL5154945, “Discovery and Optimization of Pyrrolopyrimidine Derivatives as Selective Disruptors of the Perinucleolar Compartment, a Marker of Tumor Progression toward Metastasis” (J Med Chem, 2022).

How the values were obtained:
RPMI-8226 = assay: Anticancer activity against human RPMI-8226 cells assessed as cell growth inhibition; type: functional, cell-based; conditions: dose 1-100 µM, DDE = dose-dependent effect
SW-620 = assay: Anticancer activity against human SW-620 cells assessed as cell growth inhibition; type: functional, cell-based; conditions: dose 1-100 µM, DDE = dose-dependent effect
OVCAR-8 = assay: Anticancer activity against human OVCAR-8 cells assessed as cell growth inhibition; type: functional, cell-based; conditions: dose 1-100 µM, DDE = dose-dependent effect
OVCAR-3 = assay: Anticancer activity against human OVCAR-3 cells assessed as cell growth inhibition; type: functional, cell-based; conditions: dose 1-100 µM, DDE = dose-dependent effect
PC-3M [1] = assay: Cytotoxicity against human PC-3M cells expressing PTB/GFP fusion protein assessed as reduction in ATP level at 20 uM and measured after 24 to 48 hrs by ATPlite luminescence assay; type: toxicity, cell-based; conditions: time 24-48 hrs
SK-MEL-2 = assay: Anticancer activity against human SK-MEL-2 cells assessed as cell growth inhibition; type: functional, cell-based; conditions: dose 1-100 µM, DDE = dose-dependent effect
A498 = assay: Anticancer activity against human A498 cells assessed as cell growth inhibition; type: functional, cell-based; conditions: dose 1-100 µM, DDE = dose-dependent effect
NCI-H226 = assay: Anticancer activity against human NCI-H226 cells assessed as cell growth inhibition; type: functional, cell-based; conditions: dose 1-100 µM, DDE = dose-dependent effect
ACHN = assay: Anticancer activity against human ACHN cells assessed as cell growth inhibition; type: functional, cell-based; conditions: dose 1-100 µM, DDE = dose-dependent effect
UACC-62 = assay: Anticancer activity against human UACC-62 cells assessed as cell growth inhibition; type: functional, cell-based; conditions: dose 1-100 µM, DDE = dose-dependent effect
MDA-MB-468 = assay: Anticancer activity against human MDA-MB-468 cells assessed as cell growth inhibition; type: functional, cell-based; conditions: dose 1-100 µM, DDE = dose-dependent effect
Malme-3M = assay: Anticancer activity against human Malme-3M cells assessed as cell growth inhibition; type: functional, cell-based; conditions: dose 1-100 µM, DDE = dose-dependent effect
SK-MEL-5 = assay: Anticancer activity against human SK-MEL-5 cells assessed as cell growth inhibition; type: functional, cell-based; conditions: dose 1-100 µM, DDE = dose-dependent effect
OVCAR-4 = assay: Anticancer activity against human OVCAR-4 cells assessed as cell growth inhibition; type: functional, cell-based; conditions: dose 1-100 µM, DDE = dose-dependent effect
UACC-257 = assay: Anticancer activity against human UACC-257 cells assessed as cell growth inhibition; type: functional, cell-based; conditions: dose 1-100 µM, DDE = dose-dependent effect
SF-539 = assay: Anticancer activity against human SF-539 cells assessed as cell growth inhibition; type: functional, cell-based; conditions: dose 1-100 µM, DDE = dose-dependent effect
PC-3M [2] = assay: Antiproliferative activity against human PC-3M cells expressing PTB/GFP fusion protein assessed as reduction of nucleolar volume at 1 to 30 uM measured after 24 hrs by Nucleolar-id Green Detection based confocal microscopic analysis; type: functional, cell-based; conditions: dose 1-30 µM, DDE = dose-dependent effect
Summary of the method: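 PC-3M cells grown in RPMI 1640 with 10% FBS and penicillin/streptomycin, trypsinized at 70% confluence, and seeded at 2×10^5 cells/mL overnight at 37 °C, 5% CO₂. Medium replaced with compound or 1% DMSO for 24 h. Nucleoli stained with Nucleolar-ID Green and nuclei with Hoechst 33342, then imaged by confocal microscopy. Bright green objects in three images per condition normalized to nuclei count; vehicle set to 100.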

OVCAR-5 = assay: Anticancer activity against human OVCAR-5 cells assessed as cell growth inhibition; type: functional, cell-based; conditions: dose 1-100 µM, DDE = dose-dependent effect
SNB-75 = assay: Anticancer activity against human SNB-75 cells assessed as cell growth inhibition; type: functional, cell-based; conditions: dose 1-100 µM, DDE = dose-dependent effect
U-251 = assay: Anticancer activity against human U-251 cells assessed as cell growth inhibition; type: functional, cell-based; conditions: dose 1-100 µM, DDE = dose-dependent effect
SK-MEL-28 = assay: Anticancer activity against human SK-MEL-28 cells assessed as cell growth inhibition; type: functional, cell-based; conditions: dose 1-100 µM, DDE = dose-dependent effect
K562 = assay: Anticancer activity against human K562 cells assessed as cell growth inhibition; type: functional, cell-based; conditions: dose 1-100 µM, DDE = dose-dependent effect
HL-60(TB) = assay: Anticancer activity against human HL-60(TB) cells assessed as cell growth inhibition; type: functional, cell-based; conditions: dose 1-100 µM, DDE = dose-dependent effect
HCT-15 = assay: Anticancer activity against human HCT-15 cells assessed as cell growth inhibition; type: functional, cell-based; conditions: dose 1-100 µM, DDE = dose-dependent effect
COLO 205 = assay: Anticancer activity against human COLO 205 cells assessed as cell growth inhibition; type: functional, cell-based; conditions: dose 1-100 µM, DDE = dose-dependent effect
M14 = assay: Anticancer activity against human M14 cells assessed as cell growth inhibition; type: functional, cell-based; conditions: dose 1-100 µM, DDE = dose-dependent effect
HT-29 = assay: Anticancer activity against human HT-29 cells assessed as cell growth inhibition; type: functional, cell-based; conditions: dose 1-100 µM, DDE = dose-dependent effect
RXF 393 = assay: Anticancer activity against human RXF 393 cells assessed as cell growth inhibition; type: functional, cell-based; conditions: dose 1-100 µM, DDE = dose-dependent effect
HCC 2998 = assay: Anticancer activity against human HCC 2998 cells assessed as cell growth inhibition; type: functional, cell-based; conditions: dose 1-100 µM, DDE = dose-dependent effect
NCI-H322M = assay: Anticancer activity against human NCI-H322M cells assessed as cell growth inhibition; type: functional, cell-based; conditions: dose 1-100 µM, DDE = dose-dependent effect
SR = assay: Anticancer activity against human SR cells assessed as cell growth inhibition; type: functional, cell-based; conditions: dose 1-100 µM, DDE = dose-dependent effect
786-0 = assay: Anticancer activity against human 786-0 cells assessed as cell growth inhibition; type: functional, cell-based; conditions: dose 1-100 µM, DDE = dose-dependent effect
NCI/ADR-RES = assay: Anticancer activity against human NCI/ADR-RES cells assessed as cell growth inhibition; type: functional, cell-based; conditions: dose 1-100 µM, DDE = dose-dependent effect
T47D = assay: Anticancer activity against human T47D cells assessed as cell growth inhibition; type: functional, cell-based; conditions: dose 1-100 µM, DDE = dose-dependent effect
CCRF-CEM = assay: Anticancer activity against human CCRF-CEM cells assessed as cell growth inhibition; type: functional, cell-based; conditions: dose 1-100 µM, DDE = dose-dependent effect
MCF7 = assay: Anticancer activity against human MCF7 cells assessed as cell growth inhibition; type: functional, cell-based; conditions: dose 1-100 µM, DDE = dose-dependent effect
IGROV-1 = assay: Anticancer activity against human IGROV-1 cells assessed as cell growth inhibition; type: functional, cell-based; conditions: dose 1-100 µM, DDE = dose-dependent effect
NCI-H460 = assay: Anticancer activity against human NCI-H460 cells assessed as cell growth inhibition; type: functional, cell-based; conditions: dose 1-100 µM, DDE = dose-dependent effect
TK-10 = assay: Anticancer activity against human TK-10 cells assessed as cell growth inhibition; type: functional, cell-based; conditions: dose 1-100 µM, DDE = dose-dependent effect
SF-295 = assay: Anticancer activity against human SF-295 cells assessed as cell growth inhibition; type: functional, cell-based; conditions: dose 1-100 µM, DDE = dose-dependent effect
MDA-MB-231 = assay: Anticancer activity against human MDA-MB-231 cells assessed as cell growth inhibition; type: functional, cell-based; conditions: dose 1-100 µM, DDE = dose-dependent effect
NCI-H23 = assay: Anticancer activity against human NCI-H23 cells assessed as cell growth inhibition; type: functional, cell-based; conditions: dose 1-100 µM, DDE = dose-dependent effect
HCT-116 = assay: Anticancer activity against human HCT-116 cells assessed as cell growth inhibition; type: functional, cell-based; conditions: dose 1-100 µM, DDE = dose-dependent effect
SNB-19 = assay: Anticancer activity against human SNB-19 cells assessed as cell growth inhibition; type: functional, cell-based; conditions: dose 1-100 µM, DDE = dose-dependent effect
PC-3 = assay: Anticancer activity against human PC-3 cells assessed as cell growth inhibition; type: functional, cell-based; conditions: dose 1-100 µM, DDE = dose-dependent effect
Hs-578T = assay: Anticancer activity against human Hs-578T cells assessed as cell growth inhibition; type: functional, cell-based; conditions: dose 1-100 µM, DDE = dose-dependent effect
BT-549 = assay: Anticancer activity against human BT-549 cells assessed as cell growth inhibition; type: functional, cell-based; conditions: dose 1-100 µM, DDE = dose-dependent effect
MDA-MB-435 = assay: Anticancer activity against human MDA-MB-435 cells assessed as cell growth inhibition; type: functional, cell-based; conditions: dose 1-100 µM, DDE = dose-dependent effect
EKVX = assay: Anticancer activity against human EKVX cells assessed as cell growth inhibition; type: functional, cell-based; conditions: dose 1-100 µM, DDE = dose-dependent effect
MOLT-4 = assay: Anticancer activity against human MOLT-4 cells assessed as cell growth inhibition; type: functional, cell-based; conditions: dose 1-100 µM, DDE = dose-dependent effect
UO-31 = assay: Anticancer activity against human UO-31 cells assessed as cell growth inhibition; type: functional, cell-based; conditions: dose 1-100 µM, DDE = dose-dependent effect
KM12 = assay: Anticancer activity against human KM12 cells assessed as cell growth inhibition; type: functional, cell-based; conditions: dose 1-100 µM, DDE = dose-dependent effect
A549 = assay: Anticancer activity against human A549 cells assessed as cell growth inhibition; type: functional, cell-based; conditions: dose 1-100 µM, DDE = dose-dependent effect
SN12C = assay: Anticancer activity against human SN12C cells assessed as cell growth inhibition; type: functional, cell-based; conditions: dose 1-100 µM, DDE = dose-dependent effect
CAKI-1 = assay: Anticancer activity against human CAKI-1 cells assessed as cell growth inhibition; type: functional, cell-based; conditions: dose 1-100 µM, DDE = dose-dependent effect
PC-3M [3] = assay: Antiproliferative activity against human PC-3M cells expressing PTB/GFP fusion protein assessed as cell growth inhibition at < 100 nM and measured every four hrs for 130 hrs by IncuCyte zoom live cell analysis; type: functional, cell-based; conditions: DDE = dose-dependent effect
Summary of the method: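 PC3M cells stably expressing GFP-PTB, grown in DMEM with 10% FBS and 1% penicillin/streptomycin, seeded at 1.25×10^4 cells/ml in 384-well plates and left overnight at 37 °C, 5% CO2. Compound added in DMEM to give 11 final concentrations from 10 nM to 20 μM. Brightfield images were taken every 4 h for about 130 h and scored as percent confluence.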

HOP-62 = assay: Anticancer activity against human HOP-62 cells assessed as cell growth inhibition; type: functional, cell-based; conditions: dose 1-100 µM, DDE = dose-dependent effect
SK-OV-3 = assay: Anticancer activity against human SK-OV-3 cells assessed as cell growth inhibition; type: functional, cell-based; conditions: dose 1-100 µM, DDE = dose-dependent effect
DU-145 = assay: Anticancer activity against human DU-145 cells assessed as cell growth inhibition; type: functional, cell-based; conditions: dose 1-100 µM, DDE = dose-dependent effect
LOX IMVI = assay: Anticancer activity against human LOX IMVI cells assessed as cell growth inhibition; type: functional, cell-based; conditions: dose 1-100 µM, DDE = dose-dependent effect
NCI-H522 = assay: Anticancer activity against human NCI-H522 cells assessed as cell growth inhibition; type: functional, cell-based; conditions: dose 1-100 µM, DDE = dose-dependent effect
SF-268 = assay: Anticancer activity against human SF-268 cells assessed as cell growth inhibition; type: functional, cell-based; conditions: dose 1-100 µM, DDE = dose-dependent effect

Measured: Activity

N=c1c2c(-c3ccccc3)c(-c3ccccc3)n(Cc3ccccc3)c2ncn1CCCO
active: RPMI-8226 Dde | SW-620 Dde | OVCAR-8 Dde | OVCAR-3 Dde | SK-MEL-2 Dde | A498 Dde | NCI-H226 Dde | ACHN Dde | UACC-62 Dde | MDA-MB-468 Dde | Malme-3M Dde | SK-MEL-5 Dde | OVCAR-4 Dde | UACC-257 Dde | SF-539 Dde | PC-3M [2] Dde | OVCAR-5 Dde | SNB-75 Dde | U-251 Dde | SK-MEL-28 Dde | K562 Dde | HL-60(TB) Dde | HCT-15 Dde | COLO 205 Dde | M14 Dde | HT-29 Dde | RXF 393 Dde | HCC 2998 Dde | NCI-H322M Dde | SR Dde | 786-0 Dde | NCI/ADR-RES Dde | T47D Dde | CCRF-CEM Dde | MCF7 Dde | IGROV-1 Dde | NCI-H460 Dde | TK-10 Dde | SF-295 Dde | MDA-MB-231 Dde | NCI-H23 Dde | HCT-116 Dde | SNB-19 Dde | PC-3 Dde | Hs-578T Dde | BT-549 Dde | MDA-MB-435 Dde | EKVX Dde | MOLT-4 Dde | UO-31 Dde | KM12 Dde | A549 Dde | SN12C Dde | CAKI-1 Dde | PC-3M [3] Dde | HOP-62 Dde | SK-OV-3 Dde | DU-145 Dde | LOX IMVI Dde | NCI-H522 Dde | SF-268 Dde
Toxic: PC-3M [1]
